According to ChEMBL document CHEMBL1129445 (J Med Chem, 1996):
pIC50: −log10 of the molar value.

Tests used:
Homo sapiens [1] = species: Homo sapiens; assay: Inhibition of human Lymphocyte proliferation. The IC50 values were determined by interpolation using the cubic spline determination at 10 uM; type: functional
Outline: (§1)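 Human PBMC are isolated on Ficoll from heparinized blood and plated at 2 × 10^5 cells/well in RPMI-1640 with 5% FCS. Cells are stimulated with PHA (10 μg/mL final) and given compound at time 0, at 4-6 concentrations between 0.001 and 20 μM (tested to 10 μM). Cultures run in quadruplicate for 72 h at 37 °C, 7% CO2, with [3H]thymidine (0.5 μCi/well) for the last 6 h. IC50 by cubic-spline interpolation of the means.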

[2] = biological target: T1, Inosine-5'-monophosphate dehydrogenase 2 (Homo sapiens, UniProt P12268); assay: Inhibition of human recombinant type II Inosine Monophosphate Dehydrogenase at 100 uM
Outline: (§2)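 Reactions are run either at pH 7.4 (0.1 M K phosphate, 0.5 M KCl, 3 mM EDTA, 10 μg/mL BSA) or at pH 8.0 (0.1 M Tris-HCl, 0.1 M KCl, 3 mM EDTA, 100 μg/mL BSA). DMSO ≤10%, compounds tested up to 100 μM. IC50 from fit of fractional activity = V0/[(I/IC50)^n + 1].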

Homo sapiens [3] = species: Homo sapiens; assay: Inhibition of human Lymphocyte proliferation. The IC50 values were determined by interpolation using cubic spline determination.; type: functional; outline: as §1
[4] = biological target: T1, Inosine-5'-monophosphate dehydrogenase 2; assay: Inhibition of human recombinant inosine monophosphate dehydrogenase type II.; outline: as §2
[5] = biological target: T1, Inosine-5'-monophosphate dehydrogenase 2; assay: Inhibition of human recombinant type II Inosine Monophosphate Dehydrogenase. at pH 8.0
Outline: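 Recombinant human type II IMPDH (12.5-25 pmol) in 0.1 M Tris-HCl pH 8.0, 0.1 M KCl, 3 mM EDTA, 100 μg/mL BSA. […] IC50 fitted with a Hill equation, fractional activity = V0/[(I/IC50)^n + 1].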

Mus musculus [6] = assay: Tested for the inhibition of murine PFC response at 100 mg/kg dose; type: functional
Homo sapiens [7] = species: Homo sapiens; assay: Compound was tested for inhibition of human Lymphocyte proliferation. The IC50 values were determined by interpolation using the cubic spline determination at 10 uM; type: functional; outline: as §1
Mus musculus [8] = assay: % inhibition of Murine plaque forming cells response was measured in Mice at 25 mg/kg dose; type: functional
Mus musculus [9] = assay: % inhibition of Murine plaque forming cells response was measured in Mice at 6.25 mg/kg dose; type: functional
Mus musculus [10] = species: Mus musculus; assay: Effective dose was measured in mice as concentration required to inhibit 50% inhibition of Murine PFC response; type: functional
Outline: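 Jerne plaque assay in female C3H or CD-1 mice immunized ip with SRBC on day 0, with oral daily dosing over the next 4 days. Splenic PFC per 10^6 WBC counted on day 4. ED50 read graphically from the dose-inhibition data.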

Mus musculus [11] = assay: % inhibition of Murine plaque forming cells response was measured in Mice at 12.5 mg/kg dose; type: functional
Mus musculus [12] = assay: Tested for the inhibition of murine PFC response at 12.5 mg/kg dose; type: functional
Mus musculus [13] = assay: Tested for the inhibition of murine PFC response at 25 mg/kg dose; type: functional
Mus musculus [14] = assay: Tested for the inhibition of murine PFC response at 50 mg/kg dose; type: functional
Mus musculus [15] = species: Mus musculus; assay: Compound was tested for its % Inhibition of Murine PFC response in Mice; type: functional
[16] = biological target: T1, Inosine-5'-monophosphate dehydrogenase 2; assay: Compound was tested for inhibition of human recombinant type II Inosine Monophosphate Dehydrogenase. (tested to 100 and 10 uM conc); outline: as §2
Mus musculus [17] = assay: Tested for the inhibition of murine PFC response at 6.25 mg/kg dose; type: functional
[18] = Compound was tested for inhibition of human Lymphocyte proliferation. The IC50 values were determined by interpolation using the cubic spline determination.; type: functional; outline: as §1

COc1c(C)c(C)c(F)c(Cl)c1C/C=C(\C)CCC(=O)O
pIC50 (Homo sapiens [1]): < 5.00 | pIC50 [2]: 4.93

C/C(=C\Cc1c(C)c(C)c(C)c([N+](=O)[O-])c1O)CCC(=O)O
pIC50 (Homo sapiens [3]): 5.49 | pIC50 [4]: 6.54

COc1c(C)c2c(c(O)c1C/C=C(\C)CCC(=O)O)C(=O)OCC2
pIC50 [5]: 6.19 | pIC50 (Homo sapiens [3]): 5.07

COc1c(C/C=C(\C)CCC(=O)O)cc(S(C)=O)c(C)c1C (centres undefined)
pIC50 (Homo sapiens [1]): < 5.00 | pIC50 [2]: < 4.00

COc1c(C)c(C)c(Cl)c(C)c1C/C=C(\C)CCC(=O)O
pIC50 (Homo sapiens [1]): < 5.00 | pIC50 [2]: 5.77

COc1c(C)c(C)c(Cl)c(N)c1C/C=C(\C)CCC(=O)O
pIC50 (Homo sapiens [3]): 5.39 | inhibition in vivo at 100 mg/kg (Mus musculus [6]): 42% | pIC50 [4]: 6.31

CO/N=C/c1c(C)c(C)c(OC)c(C/C=C(\C)CCC(=O)O)c1O
pIC50 (Homo sapiens [7]): < 5.00 | pIC50 [2]: 4.28

COc1cc2c(c(O)c1C/C=C(\C)CCC(=O)O)C(=O)OC2
pIC50 [5]: 6.29

COc1c(C)c(C)c(C#N)c(O)c1C/C=C(\C)CCC(=O)O
pIC50 (Homo sapiens [3]): 5.77 | pIC50 [4]: 6.27

C/C(=C\Cc1cc(C)c2c(c1O)C(=O)OC2)CCC(=O)O
pIC50 [5]: 5.16

CCc1c(C)c2c(c(O)c1C/C=C(\C)CCC(=O)O)C(=O)OC2
inhibition in vivo at 25 mg/kg (Mus musculus [8]): 93% | pIC50 (Homo sapiens [3]): 7.24 | inhibition in vivo at 6.25 mg/kg (Mus musculus [9]): 25% | ED50 (Mus musculus [10]): 9 mg/kg | inhibition in vivo at 12.5 mg/kg (Mus musculus [11]): 73% | pIC50 [4]: 7.90

COc1c(C)c(C)c(Cl)c(O)c1C/C=C(\C)CCC(=O)O
pIC50 (Homo sapiens [3]): 6.70 | inhibition in vivo at 12.5 mg/kg (Mus musculus [12]): 0% | inhibition in vivo at 25 mg/kg (Mus musculus [13]): 0% | inhibition in vivo at 100 mg/kg (Mus musculus [6]): 83% | pIC50 [4]: 7.47

COc1c(C)c2c(c(O)c1C/C=C(\C)CCC(=O)O)C(=O)SC2
pIC50 (Homo sapiens [3]): 5.77 | pIC50 [4]: 6.92

COc1c(Br)c2c(c(O)c1C/C=C(\C)CCC(=O)O)C(=O)OC2
pIC50 [5]: 6.01 | pIC50 (Homo sapiens [3]): 5.40

COc1c(C)c(C)c(F)c(F)c1C/C=C(\C)CCC(=O)O
pIC50 (Homo sapiens [1]): < 5.00 | pIC50 [2]: 5.86

C/C(=C\Cc1c(C)c(C)c2c(c1O)C(=O)OC2)CCC(=O)O
pIC50 [5]: 7.73 | pIC50 (Homo sapiens [3]): 6.60 | inhibition in vivo at 50 mg/kg (Mus musculus [14]): 45%

COc1c(C/C=C(\C)CCC(=O)O)c(O)c2c(c1OC)COC2=O
pIC50 [5]: 6.90 | Inhibition (Mus musculus [15]): 49% | pIC50 (Homo sapiens [3]): 6.89

COc1c(C)c(C)cc(Cl)c1C/C=C(\C)CCC(=O)O
pIC50 (Homo sapiens [1]): < 5.00 | pIC50 [2]: 4.73

COc1c(C)c(C)c(Br)c(Cl)c1C/C=C(\C)CCC(=O)O
pIC50 (Homo sapiens [1]): < 5.00 | pIC50 [2]: 5.98

COc1c(C)c2c(c(O)c1C/C=C(\C)CCC(=O)O)C(=O)CC2
pIC50 (Homo sapiens [3]): 6.08 | pIC50 [4]: 6.85

C/C(=C\Cc1c(O)cc(C)c(C)c1C)CCC(=O)O
pIC50 [16]: < 4.00

COc1c(C/C=C(\C)CCC(=O)O)c(O)c2c(c1C(N)=O)COC2=O
pIC50 [5]: < 4.00 | pIC50 (Homo sapiens [3]): < 5.00

COc1c(C)c(C)c(O)c(Cl)c1C/C=C(\C)CCC(=O)O
pIC50 (Homo sapiens [1]): < 5.00 | pIC50 [2]: 5.54

COc1c(C)c2c(c(O)c1C/C=C(\C)CCC(=O)O)C(=O)OC2 [MYCOPHENOLIC ACID]
inhibition in vivo at 6.25 mg/kg (Mus musculus [17]): 16% | pIC50 (Homo sapiens [3]): 7.24 | inhibition in vivo at 12.5 mg/kg (Mus musculus [12]): 20% | inhibition in vivo at 25 mg/kg (Mus musculus [13]): 36% | ED50 (Mus musculus [10]): 33 mg/kg | inhibition in vivo at 50 mg/kg (Mus musculus [14]): 81%

COc1c(C)c(C)cc(O)c1C/C=C(\C)CCC(=O)O
pIC50 [4]: 4.29

COc1c(C)c(C)c(F)c(O)c1C/C=C(\C)CCC(=O)O
pIC50 (Homo sapiens [3]): 5.39 | pIC50 [4]: 5.97

COc1c(C)c2c(c(O)c1C/C=C(\C)CCC(=O)O)C(=O)N(C)C2
pIC50 [5]: < 4.00 | pIC50 [18]: < 5.00

C/C(=C\Cc1c(C)c(C)c(C)c(Br)c1O)CCC(=O)O
pIC50 (Homo sapiens [3]): 5.78 | pIC50 [4]: 6.21

COc1c(C)c(C)c(Cl)c(Cl)c1C/C=C(\C)CCC(=O)O
pIC50 (Homo sapiens [1]): < 5.00 | pIC50 [2]: 6.25

COc1c(C/C=C(\C)CCC(=O)O)cc(Cl)c(C)c1C
pIC50 (Homo sapiens [3]): 5.17 | pIC50 [4]: 6.27

COc1c(C)c(C)c(Br)c(O)c1C/C=C(\C)CCC(=O)O
pIC50 (Homo sapiens [3]): 6.55 | inhibition in vivo at 100 mg/kg (Mus musculus [6]): 5% | pIC50 [4]: 7.44

COc1c(C)c(C)c([N+](=O)[O-])c(O)c1C/C=C(\C)CCC(=O)O
pIC50 [4]: 6.74
